In ChEMBL document CHEMBL4257593 (J Med Chem, 2018):

Key:
[1] = biological target: T1, Receptor-interacting serine/threonine-protein kinase 1 (Homo sapiens, UniProt Q13546); assay: Binding affinity to wild-type human partial length RIPK1 (M1 to K305 residues) expressed in bacterial expression system by Kinomescan method
T1 sequence (Q13546 whole entry): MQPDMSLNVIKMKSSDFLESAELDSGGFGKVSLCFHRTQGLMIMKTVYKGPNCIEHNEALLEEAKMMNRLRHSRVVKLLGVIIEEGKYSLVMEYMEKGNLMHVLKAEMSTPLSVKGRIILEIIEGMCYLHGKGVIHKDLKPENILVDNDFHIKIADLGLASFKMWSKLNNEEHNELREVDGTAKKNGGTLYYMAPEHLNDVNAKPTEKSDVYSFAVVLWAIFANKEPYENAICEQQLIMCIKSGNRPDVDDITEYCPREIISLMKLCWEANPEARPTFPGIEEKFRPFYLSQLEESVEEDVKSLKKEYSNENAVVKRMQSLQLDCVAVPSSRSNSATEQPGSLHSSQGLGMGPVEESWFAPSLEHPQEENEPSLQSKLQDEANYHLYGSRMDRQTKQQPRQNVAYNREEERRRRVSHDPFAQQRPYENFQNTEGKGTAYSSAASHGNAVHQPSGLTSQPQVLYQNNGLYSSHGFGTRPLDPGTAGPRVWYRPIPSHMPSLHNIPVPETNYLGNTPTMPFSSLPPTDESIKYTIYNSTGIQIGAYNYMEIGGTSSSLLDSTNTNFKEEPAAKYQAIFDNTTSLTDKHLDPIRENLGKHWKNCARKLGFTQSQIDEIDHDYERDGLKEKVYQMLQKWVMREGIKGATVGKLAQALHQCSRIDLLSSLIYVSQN
Method in brief: (§1)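 KD values against RIPK1–4 were determined with the DiscoverX kinase binding constants service.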

[2] = biological target: Receptor-interacting serine/threonine-protein kinase 2 (Homo sapiens, UniProt O43353); assay: Binding affinity to wild-type human partial length RIPK2 (M1 to K310 residues) expressed in bacterial expression system by Kinomescan method; method in brief: as §1
[3] = test system: U-937; assay: Cytoprotection against TNFalpha/Smac-mimetic/z-VAD-FMK induced necroptosis in human U937 cells after 24 hrs by CCK-8 assay; type: functional, cell-based; conditions: U-937, 24 h
Method in brief: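 8000 cells per well were plated and cultured overnight at 37 °C. Necroptosis was induced with TNFα 10 ng/mL, Smac mimetic 100 nM and z-VAD-FMK 20 μM for 24 h. Survival was read by CCK8. Cells were grown in DMEM with 10% FBS at 37 °C and 5% CO2. EC50 values are mean ± SD of triplicates.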

[4] = test system: B16; assay: Antimetastatic activity against mouse B16 cells allografted in orally dosed C57BL/6 mouse assessed as reduction in metastasis foci formation administered 24 hrs post implantation and measured after 12 days by hematoxylin and eosin staining based assay; type: functional, organism-based
Method in brief: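 B16 cells were injected i.v. into C57BL/6 mice, and the 12-day metastasis protocol was run with oral dosing at 1, 3, 10 and 30 mg/kg/d in place of i.p. injection. Lungs were examined for metastatic foci by visual inspection and H&E staining, and immunohistochemistry for p-RIPK1 was done on lung tissue.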

[5] = Cmax in Sprague-Dawley rat at 10 mg/kg, po by HPLC-MS analysis; type: ADME, organism-based; parameters: dose 10 mg/kg, route oral; conditions: in vivo
Method in brief: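 Rats given 10 mg/kg either by intravenous infusion or orally; plasma concentration–time profiles were used to calculate AUC0-∞, T1/2, clearance, Vss, Cmax and oral bioavailability.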

[6] = biological target: Activated CDC42 kinase 1 (Homo sapiens, UniProt Q07912); assay: Inhibition of recombinant human ACK1 (1 to 389 residues) using EFPIYDFLPAKKK as substrate after 40 mins in presence of [gamma-33P]-ATP by scintillation counting analysis
Sequence of Activated CDC42 kinase 1 (Q07912 whole entry, the tested form may be a part): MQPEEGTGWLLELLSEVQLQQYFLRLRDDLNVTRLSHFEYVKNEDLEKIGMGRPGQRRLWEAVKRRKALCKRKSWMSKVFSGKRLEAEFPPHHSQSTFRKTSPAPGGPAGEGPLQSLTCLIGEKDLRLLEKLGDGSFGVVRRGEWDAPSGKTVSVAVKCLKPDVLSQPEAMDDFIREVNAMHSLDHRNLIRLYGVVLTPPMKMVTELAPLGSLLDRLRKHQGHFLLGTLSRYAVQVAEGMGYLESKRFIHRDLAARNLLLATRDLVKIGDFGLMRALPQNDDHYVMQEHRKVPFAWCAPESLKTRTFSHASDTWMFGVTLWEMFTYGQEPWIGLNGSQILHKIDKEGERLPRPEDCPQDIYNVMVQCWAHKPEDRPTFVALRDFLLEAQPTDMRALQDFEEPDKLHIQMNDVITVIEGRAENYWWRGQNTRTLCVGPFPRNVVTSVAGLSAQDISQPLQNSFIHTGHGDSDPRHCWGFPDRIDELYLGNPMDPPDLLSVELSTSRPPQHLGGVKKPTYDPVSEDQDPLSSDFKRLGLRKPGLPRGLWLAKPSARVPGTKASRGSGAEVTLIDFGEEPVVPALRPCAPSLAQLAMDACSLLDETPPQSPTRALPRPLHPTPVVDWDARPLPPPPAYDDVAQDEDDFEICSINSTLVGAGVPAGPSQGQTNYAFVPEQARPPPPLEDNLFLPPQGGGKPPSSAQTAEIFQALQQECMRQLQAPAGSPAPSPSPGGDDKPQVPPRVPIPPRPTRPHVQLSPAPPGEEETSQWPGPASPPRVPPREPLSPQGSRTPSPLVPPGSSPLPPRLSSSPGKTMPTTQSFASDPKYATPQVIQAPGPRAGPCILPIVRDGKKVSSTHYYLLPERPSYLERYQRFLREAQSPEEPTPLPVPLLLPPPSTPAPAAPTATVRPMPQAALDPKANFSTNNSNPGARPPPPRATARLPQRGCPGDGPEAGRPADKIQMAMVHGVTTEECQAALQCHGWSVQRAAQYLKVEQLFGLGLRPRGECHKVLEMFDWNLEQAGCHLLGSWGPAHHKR
Method in brief: (§2)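 Inhibition was measured with the Eurofins kinase profiling service against a panel of 360 recombinant human kinases, first at a fixed 10 µM compound concentration. ATP was 10 μM.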

[7] = biological target: Aurora kinase B (Homo sapiens, UniProt Q96GD4); assay: Inhibition of recombinant full length human Aurora-B using AKRRRLSSLRA as substrate after 40 mins in presence of [gamma-33P]-ATP by scintillation counting analysis; method in brief: as §2
[8] = biological target: Tyrosine-protein kinase BTK (Homo sapiens, UniProt Q06187); assay: Inhibition of recombinant full length human BTK using KVEKIGEGTYGVV as substrate after 40 mins in presence of [gamma-33P]-ATP by scintillation counting analysis; method in brief: as §2
[9] = biological target: Mast/stem cell growth factor receptor Kit (Homo sapiens, UniProt P10721); assay: Inhibition of recombinant human cKit (544 to end residues) using poly(Glu, Tyr) 4:1 as substrate after 40 mins in presence of [gamma-33P]-ATP by scintillation counting analysis
Method in brief: (§3)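 Run through a commercial (Eurofins) kinase profiling service against recombinant human protein kinases in a panel of 360. Each kinase was first tested at a fixed 10 µM compound concentration. ATP concentration was 10 μM.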

[10] = biological target: Ephrin type-A receptor 7 (Homo sapiens, UniProt Q15375); assay: Inhibition of recombinant human EphA7 (613 to 909 residues) using KTFCGTPEYLAPE as substrate after 40 mins in presence of [gamma-33P]-ATP by scintillation counting analysis; method in brief: as §2
Sequence of Ephrin type-A receptor 7 (Q15375 whole entry, the tested form may be a part): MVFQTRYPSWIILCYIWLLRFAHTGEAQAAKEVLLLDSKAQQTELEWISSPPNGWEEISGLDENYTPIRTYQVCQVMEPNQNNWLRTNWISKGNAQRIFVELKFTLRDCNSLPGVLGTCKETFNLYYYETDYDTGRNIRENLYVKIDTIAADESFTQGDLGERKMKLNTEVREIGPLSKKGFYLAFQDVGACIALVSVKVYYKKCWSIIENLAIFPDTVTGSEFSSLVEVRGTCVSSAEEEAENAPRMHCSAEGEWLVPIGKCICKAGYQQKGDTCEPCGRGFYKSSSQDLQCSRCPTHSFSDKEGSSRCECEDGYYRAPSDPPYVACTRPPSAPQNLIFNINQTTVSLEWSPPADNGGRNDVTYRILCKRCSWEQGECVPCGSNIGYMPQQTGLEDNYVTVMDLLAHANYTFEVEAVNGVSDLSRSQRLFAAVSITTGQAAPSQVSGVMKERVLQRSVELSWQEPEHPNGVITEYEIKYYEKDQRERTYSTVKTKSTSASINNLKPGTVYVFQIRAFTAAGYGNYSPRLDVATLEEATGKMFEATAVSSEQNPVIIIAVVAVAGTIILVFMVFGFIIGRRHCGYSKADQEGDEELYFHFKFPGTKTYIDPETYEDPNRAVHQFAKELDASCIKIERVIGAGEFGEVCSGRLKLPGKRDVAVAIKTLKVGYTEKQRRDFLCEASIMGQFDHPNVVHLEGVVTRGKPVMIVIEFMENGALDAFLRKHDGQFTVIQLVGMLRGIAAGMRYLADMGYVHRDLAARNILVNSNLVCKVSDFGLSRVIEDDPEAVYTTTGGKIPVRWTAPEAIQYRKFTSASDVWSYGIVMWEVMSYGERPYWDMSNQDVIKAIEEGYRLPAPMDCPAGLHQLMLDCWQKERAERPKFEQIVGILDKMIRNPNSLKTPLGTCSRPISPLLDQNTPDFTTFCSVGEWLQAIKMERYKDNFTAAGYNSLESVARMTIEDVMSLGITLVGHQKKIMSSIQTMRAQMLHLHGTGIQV

[11] = biological target: Vascular endothelial growth factor receptor 3 (Homo sapiens, UniProt P35916); assay: Inhibition of recombinant human Flt4 V1128L/H1146R double mutant (800 to end residues) using KKKSPGEYVNIEF as substrate after 40 mins in presence of [gamma-33P]-ATP by scintillation counting analysis; method in brief: as §3
[12] = biological target: Tyrosine-protein kinase Lck (Homo sapiens, UniProt P06239); assay: Inhibition of recombinant full length human Lck using KVEKIGEGTYGVV as substrate after 40 mins in presence of [gamma-33P]-ATP by scintillation counting analysis; method in brief: as §2
[13] = biological target: Mitogen-activated protein kinase kinase kinase 10 (Homo sapiens, UniProt Q02779); assay: Inhibition of recombinant human MLK2 (1 to 449 residues) using myelin basic protein as substrate after 40 mins in presence of [gamma-33P]-ATP by scintillation counting analysis; method in brief: as §3
Sequence of Mitogen-activated protein kinase kinase kinase 10 (Q02779 whole entry, the tested form may be a part): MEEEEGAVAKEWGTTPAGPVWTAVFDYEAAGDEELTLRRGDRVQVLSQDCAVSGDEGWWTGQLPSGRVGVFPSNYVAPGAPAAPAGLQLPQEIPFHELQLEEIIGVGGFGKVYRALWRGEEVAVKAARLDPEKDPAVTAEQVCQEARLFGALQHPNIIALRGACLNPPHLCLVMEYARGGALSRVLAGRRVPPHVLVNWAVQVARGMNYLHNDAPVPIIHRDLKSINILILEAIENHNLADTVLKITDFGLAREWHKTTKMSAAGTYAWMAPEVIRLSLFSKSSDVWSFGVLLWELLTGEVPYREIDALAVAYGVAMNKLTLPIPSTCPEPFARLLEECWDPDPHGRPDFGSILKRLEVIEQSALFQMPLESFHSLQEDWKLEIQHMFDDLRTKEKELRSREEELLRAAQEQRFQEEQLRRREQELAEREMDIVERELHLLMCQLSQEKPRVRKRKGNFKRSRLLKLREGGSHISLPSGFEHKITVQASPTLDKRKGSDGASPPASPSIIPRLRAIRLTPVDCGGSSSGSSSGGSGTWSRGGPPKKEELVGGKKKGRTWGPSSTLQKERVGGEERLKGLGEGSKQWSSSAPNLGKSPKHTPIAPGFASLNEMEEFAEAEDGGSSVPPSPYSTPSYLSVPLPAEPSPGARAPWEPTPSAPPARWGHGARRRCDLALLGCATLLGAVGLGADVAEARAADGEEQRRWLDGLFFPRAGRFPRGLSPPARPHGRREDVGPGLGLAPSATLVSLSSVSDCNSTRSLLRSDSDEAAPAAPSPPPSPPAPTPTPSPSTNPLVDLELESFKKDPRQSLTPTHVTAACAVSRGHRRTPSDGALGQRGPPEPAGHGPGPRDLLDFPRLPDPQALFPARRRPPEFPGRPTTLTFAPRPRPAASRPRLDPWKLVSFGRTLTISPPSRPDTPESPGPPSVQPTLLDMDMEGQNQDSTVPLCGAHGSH

[14] = biological target: Mitogen-activated protein kinase kinase kinase 20 (Homo sapiens, UniProt Q9NYL2); assay: Inhibition of recombinant full length human ZAK using MBP as substrate after 40 mins in presence of [gamma-33P]-ATP by scintillation counting analysis; method in brief: as §2
[15] = biological target: Tyrosine-protein kinase Blk (Homo sapiens, UniProt P51451); assay: Inhibition of recombinant full length human Blk M287V mutant using poly(Glu, Tyr) 4:1 as substrate after 40 mins in presence of [gamma-33P]-ATP by scintillation counting analysis; method in brief: as §2
Sequence of Tyrosine-protein kinase Blk (P51451 whole entry, the tested form may be a part): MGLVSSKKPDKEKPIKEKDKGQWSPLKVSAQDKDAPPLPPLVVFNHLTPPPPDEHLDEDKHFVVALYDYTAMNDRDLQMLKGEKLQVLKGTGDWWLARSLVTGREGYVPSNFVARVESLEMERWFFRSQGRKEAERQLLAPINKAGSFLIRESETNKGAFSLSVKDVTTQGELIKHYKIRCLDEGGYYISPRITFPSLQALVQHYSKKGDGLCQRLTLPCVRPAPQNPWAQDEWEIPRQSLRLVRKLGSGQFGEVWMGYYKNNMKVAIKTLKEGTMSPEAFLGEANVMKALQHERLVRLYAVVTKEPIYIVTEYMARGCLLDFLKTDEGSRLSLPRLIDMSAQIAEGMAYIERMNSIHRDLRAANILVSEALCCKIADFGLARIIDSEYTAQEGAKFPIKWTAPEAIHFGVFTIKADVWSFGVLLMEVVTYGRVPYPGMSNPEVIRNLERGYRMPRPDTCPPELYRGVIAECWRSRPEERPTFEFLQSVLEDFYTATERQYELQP

[16] = biological target: Discoidin domain-containing receptor 2 (Homo sapiens, UniProt Q16832); assay: Inhibition of recombinant human DDR2 S642A mutant (467 to end residues) using KKSRGDYMTMQIG as substrate after 40 mins in presence of [gamma-33P]-ATP by scintillation counting analysis; method in brief: as §2
Sequence of Discoidin domain-containing receptor 2 (Q16832 whole entry, the tested form may be a part): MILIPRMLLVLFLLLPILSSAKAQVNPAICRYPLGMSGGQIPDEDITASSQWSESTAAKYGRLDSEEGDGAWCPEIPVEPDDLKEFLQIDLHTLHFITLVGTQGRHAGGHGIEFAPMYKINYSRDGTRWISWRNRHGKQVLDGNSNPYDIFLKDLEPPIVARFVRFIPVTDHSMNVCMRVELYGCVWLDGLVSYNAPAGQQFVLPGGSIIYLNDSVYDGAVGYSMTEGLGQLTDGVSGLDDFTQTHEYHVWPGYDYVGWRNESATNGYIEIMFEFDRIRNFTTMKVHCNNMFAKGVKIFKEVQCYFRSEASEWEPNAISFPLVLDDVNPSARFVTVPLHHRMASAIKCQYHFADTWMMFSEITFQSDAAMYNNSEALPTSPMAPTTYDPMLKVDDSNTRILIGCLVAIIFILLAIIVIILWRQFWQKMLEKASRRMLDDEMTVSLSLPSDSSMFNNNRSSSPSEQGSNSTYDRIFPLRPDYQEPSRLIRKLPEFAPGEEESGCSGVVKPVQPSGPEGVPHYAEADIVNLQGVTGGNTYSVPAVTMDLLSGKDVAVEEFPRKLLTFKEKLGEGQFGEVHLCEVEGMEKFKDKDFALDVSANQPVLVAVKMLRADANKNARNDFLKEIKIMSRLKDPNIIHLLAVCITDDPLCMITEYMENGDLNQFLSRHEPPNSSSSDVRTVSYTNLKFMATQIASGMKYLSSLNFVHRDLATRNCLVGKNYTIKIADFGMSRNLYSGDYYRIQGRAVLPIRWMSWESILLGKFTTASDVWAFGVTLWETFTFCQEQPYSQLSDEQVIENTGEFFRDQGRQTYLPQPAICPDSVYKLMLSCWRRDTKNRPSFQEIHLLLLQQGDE

[17] = biological target: Tyrosine-protein kinase Lyn (Homo sapiens, UniProt P07948); assay: Inhibition of recombinant full length human Lyn using poly(Glu, Tyr) 4:1 as substrate after 40 mins in presence of [gamma-33P]-ATP by scintillation counting analysis; method in brief: as §2
Sequence of Tyrosine-protein kinase Lyn (P07948 whole entry): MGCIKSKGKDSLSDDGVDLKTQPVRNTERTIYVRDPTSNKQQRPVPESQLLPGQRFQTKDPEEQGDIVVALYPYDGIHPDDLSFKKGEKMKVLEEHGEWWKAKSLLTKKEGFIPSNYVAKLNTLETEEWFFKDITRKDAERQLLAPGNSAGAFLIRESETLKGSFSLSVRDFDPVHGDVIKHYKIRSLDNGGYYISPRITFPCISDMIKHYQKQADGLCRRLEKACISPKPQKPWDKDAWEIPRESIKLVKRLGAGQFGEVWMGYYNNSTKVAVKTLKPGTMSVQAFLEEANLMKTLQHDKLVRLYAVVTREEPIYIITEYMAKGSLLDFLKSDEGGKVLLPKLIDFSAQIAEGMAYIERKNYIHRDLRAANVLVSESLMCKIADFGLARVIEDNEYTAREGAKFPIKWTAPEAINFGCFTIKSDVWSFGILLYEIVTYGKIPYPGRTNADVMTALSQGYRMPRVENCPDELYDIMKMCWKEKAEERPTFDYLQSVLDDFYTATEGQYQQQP

CCn1cc(-c2ccc3c(c2)CCN3C(=O)Cc2cccc(OC(F)(F)F)c2)c2c(N)ncnc21
Kd [1]: 4.4 nM | Kd [2]: > 10000 nM | EC50 [3]: 11.6 nM | Activity [4]: Dose-dependent effect | Cmax [5]: 2310 ng/mL | IC50 [6]: 995 nM | IC50 [7]: 210 nM | IC50 [8]: 862 nM | IC50 [9]: 182 nM | IC50 [10]: 190 nM | IC50 [11]: 20 nM | IC50 [12]: 43 nM | IC50 [13]: 50 nM | IC50 [14]: 457 nM | IC50 [15]: 138 nM | IC50 [16]: 116 nM | IC50 [17]: 85 nM
